Screening results deposited in PubChem by several laboratories.
Bfl-1 A1 inh = caspase 3/7 activation in MEF A1-2A-BIM cells, primary screen, A1 inhibitor project, cell-based, luminescence, HTS; Caspase-Glo 3/7 luminescence, 3 h; percent of clofoctol response, vehicle zero; caspase activation, % (test concentration not listed); hit rate 0.066% among 330,000; AID 2462, 2010;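 active = over half of replicate activation scores above 10%, or exactly half above 10 with the replicate mean above 10; inconclusive = replicate mean below 10 yet half the replicates above 10; inactive = over half of replicates below 10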
CHOP UPR activ = activators of apoptotic CHOP UPR arm, primary screen, cell-based, CHO-CHOP luciferase reporter, luminescence, uHTS. hit rate 0.34% among 330,000. UPR activation; percent of tunicamycin response over DMSO baseline. activation, % at 10 µM;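 active = at 10 µM dose, activation of 40% or more, normalized to positive control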;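 note: 100% = tunicamycin at 10 µg/mL and 0% = DMSO alone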
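Test system: CHO-CHOP cells, stable luciferase reporter of PERK-eIF2a-CHOP signalling | Quantity: 500 CHO-CHOP cells per well | Buffer or medium: F12 plus 10% serum | Compound dosing: 10 µM single point, 0.5% DMSO | Schedule: 6 h compound treatment, 37 °C | Signal: Luciferase luminescence | Control set: Tunicamycin high control, DMSO low control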
XBP1 UPR activ = activators of adaptive XBP1 UPR arm, primary screen, cell-based, CHO-XBP1 luciferase reporter, luminescence, uHTS; hit rate 0.33% among 330,000; AID 463104, 2010; IRE1-XBP1 UPR activation; percent of tunicamycin response, DMSO as zero; activation, % at 20 µM;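 active = versus positive control, 20 µM dose yields 30% or more activation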;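 note: 100% = tunicamycin at 10 µg/mL and 0% = DMSO only wells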
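Material: CHO cell line with stable XBP1 luciferase reporter; buffer or medium: F12 medium containing 10% fetal bovine serum; compound: single point, 20 µM final compound, 1% DMSO; incubation: 6 h treatment, 37 °C; measured by: glow luminescence from Steady-Glo reagent; evaluation: activation, % of tunicamycin; control set: tunicamycin high, DMSO low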
CHOP inhibitor = inhibitors of CHOP promoter induction, primary screen, cell-based, unfolded protein response, luciferase reporter. CHO-K1 CHOP-promoter luciferase, tunicamycin-induced, 15-18 h. inhibition, % at 10 µM. hit rate 3.8% among 220,000;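 active = compounds that reduced the stress-induced luciferase reporter signal by more than about 70% of percent inhibition, limit read from the data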;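 note: 0% = tunicamycin plus vehicle and 100% = wells without tunicamycin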
* = called active by the depositor; ? = inconclusive; · = no result given. The full list was thinned out, with hits kept by preference.

SMILES	Bfl-1 A1 inh	CHOP UPR activ	XBP1 UPR activ	CHOP inhibitor
COC(=O)c1ccc(NC(=O)CNCc2ccncc2)cc1	0	-1	-3	2
CC(=O)N1CCSc2ccc(S(=O)(=O)Nc3ccc(C)cc3)cc21	2	0	-1	·
COc1cccc(-c2nc(NC(C)C)c3ccccc3n2)c1O	0	0	9	51
O=C(Nc1cccc2cccnc12)c1ccc(Br)o1	-1	1	1	77*
CCCn1c(SCC(=O)c2cc(OC)ccc2OC)nnc1C(C)C	1	0	3	2
CCOC(=O)c1nnn2c1nc(SCC(C)=O)c1ccccc12	0	-1	9	17
O=[N+]([O-])c1ccc(O)c(/C=N/Nc2ccc(Cl)nn2)c1	1	19	5	75*
CC(=O)Nc1sc2c(c1CN1CCN(c3ccc(F)cc3)CC1)CCCC2	0	5	-2	79*
COc1ccc(CCNC(=O)C2CCN(C(=O)c3ccccc3)CC2)cc1	1	4	-5	·
Cc1ccccc1NCC(=O)N/N=C/C(Br)=C/c1ccccc1	-1	1	0	94*
Cc1ccc(/C=N/N2CCN(Cc3cccc4ccccc34)CC2)o1	0	0	-3	72*
Cc1ccc(C(=O)N2CCN(CCNC(=O)C(=O)Nc3ccc(Cl)cc3)CC2)cc1	·	3	-8	·
Cc1ccc(C)c(N2CCN(C(=O)C3CCN(c4nc(C)cc(C)n4)CC3)CC2)c1	-1	0	-3	88*
CCN(CCNC(=O)CC1Oc2ccccc2NC1=O)c1ccccc1 (stereo not drawn)	0	-2	-2	14
O=C(c1ccccc1)C(CCC(CN1CCOCC1)C(=O)c1ccccc1)CN1CCOCC1 (stereo not drawn)	1	28	-7	98*
CCOC(=O)/C=C/C(=O)Nc1ccccc1-c1ccccc1NC(=O)/C=C/C(=O)OCC	-1	·	·	80*
CC1CCCCN1C(=O)c1cc2nc(-c3ccccc3)cc(-c3ccccc3)n2n1 (stereo not drawn)	0	8	6	82*
CC(C)c1ccc(Nc2nc(Cl)nc(NCc3ccco3)n2)cc1	0	1	3	79*
COc1ccc(NC(=O)CSc2n[nH]c(-c3ccncc3)n2)c([N+](=O)[O-])c1	0	1	-4	·
O=C(NNC(=S)NCc1ccccc1)c1cccc([N+](=O)[O-])c1	0	0	1	9
CCN(CC)CCNC(=O)c1ccc(NC(=O)c2cccc(S(=O)(=O)N3c4ccccc4CC3C)c2)cc1 (stereo not drawn)	0	1	0	·
O=C(CCN1C(=O)/C(=C/c2ccc(F)cc2)SC1=S)Nc1cc([N+](=O)[O-])ccc1O	0	1	-3	·
CCOC(=O)N1CCN(c2nc(C(F)(F)F)nc3c(C)cc(C)cc23)CC1	-1	0	-2	61
CCOC(=O)CSc1nc2sc(C)c(C)c2c(=O)[nH]1	0	-1	0	26
COc1ccc(CC(=O)NCc2nnc(SCC(=O)Nc3cccc(F)c3)n2C)cc1	0	2	1	6
SMILES	Bfl-1 A1 inh	CHOP UPR activ	XBP1 UPR activ	CHOP inhibitor
N#C/C(=C\c1c[nH]c2ccccc12)C(=O)c1ccc(O)c(O)c1	·	·	·	-1
C=CCn1c(SCC(=O)Nc2cc3oc4ccccc4c3cc2OC)nnc1-c1cnccn1	1	2	4	56
Cc1cc(C(=O)OCC(=O)NC(C)c2ccccc2)c(C)o1 (stereo not drawn)	0	0	-1	4
Cc1cccc(-n2c(=O)[nH]c3c(C(N)=O)nc(-c4ccccc4Cl)nc32)c1	0	2	3	91*
CCC(=O)Nc1ccc(NC(=O)CSc2nnc(C(C)C)n2C)cc1	0	2	-3	-2
O=C(C[n+]1cccc(NC(=O)c2ccccc2)c1)c1ccc(NC(=O)c2ccccc2)cc1	0	-3	-2	-8
Fc1ccccc1CSc1nnc(-c2cnccn2)n1Cc1ccco1	1	2	-3	23
O=C1NCC(=O)N2C(c3ccccc3)c3[nH]c4ccccc4c3C[C@@H]12 (stereo partly drawn)	2	1	-6	·
CC1CCc2nc(N)c(C#N)c(-c3cccn3C)c2C1 (stereo not drawn)	-1	3	2	71*
CCC1CCC(C(=O)NC(C(=O)Nc2ccc3c(c2)OCCO3)C(C)C)CC1 (stereo not drawn)	1	0	-1	83*
O=C(c1cc2nc(-c3ccc(F)cc3)cc(C(F)(F)F)n2n1)N1CCCCC1c1cccnc1 (stereo not drawn)	-1	4	17	73*
CSc1nc(-c2ccc(Cl)cc2)nn1S(=O)(=O)c1ccc(Cl)cc1	-2	6	0	72*
Cc1cccc(NC(=O)c2cc(NC(=O)C3CCCCC3C(=O)O)ccc2N2CCCCC2)c1 (stereo not drawn)	-1	2	0	77*
Nc1c(S(=O)(=O)c2cccs2)c2nc3ccccc3nc2n1/N=C/c1cccc(O)c1	-1	18	9	89*
COc1cc(CNCCc2ccc(S(N)(=O)=O)cc2)ccc1OCc1ccc(Cl)cc1	1	2	1	23
O=C(O)COc1ccccc1/C=N/NC(=O)CSc1nnc(SCc2cccc3ccccc23)s1	0	1	-2	2
CC(C)CN(C(=O)COC(=O)Cc1cccc2ccccc12)c1c(N)n(Cc2ccccc2)c(=O)[nH]c1=O	0	3	-4	·
C=CCc1ccccc1OCC(=O)N/N=C/c1ccc(OC(C)=O)cc1OC(C)=O	0	-3	1	73*
CCCCNC(=O)C1CCC(CNc2nc(=S)[nH]c3ccccc23)CC1 (stereo not drawn)	0	3	0	23
CCOC(=O)c1cc(-c2ccccc2)n(CC(=O)Nc2ccc(OC)cc2)c1C	0	-2	-3	75*
CCOC(=O)c1cc(=O)n(Cc2ccccc2C)c2ccccc12	1	-1	2	71*
Cc1ccc(N(CC(=O)Nc2cc(Cl)ccc2Oc2ccccc2)S(C)(=O)=O)c(C)c1	0	-2	-6	-2
COc1cccc(-c2nc(CS(=O)CC(=O)NCCCOC(C)C)c(C)o2)c1 (stereo not drawn)	0	-2	1	20
Oc1ccc(-c2nc3c4c(ncn3n2)-c2ccccc2CC42CCCC2)cc1	?	3	23	106*
CCOC(=O)N1CCN(c2nc(C)cc(C(F)(F)F)n2)CC1	0	-1	4	71*
SMILES	Bfl-1 A1 inh	CHOP UPR activ	XBP1 UPR activ	CHOP inhibitor
CCC(CC)C(=O)Nc1cc(C)c2c(=O)oc3ccccc3c2n1	0	4	3	79*
COc1ccc(CCNc2ncnc3sccc23)cc1OC	0	3	-2	70*
O=C(NC(=S)Nc1nc(-c2ccccc2)cs1)c1cccs1	1	3	0	74*
Cc1oc(-c2ccc3c(c2)OCCO3)cc1C(=O)O	-10	-7	-6	72*
Cc1cc(C)cc(NC(=O)c2nnn(Cc3cc(C)ccc3C)c2N)c1	0	1	0	93*
Cn1c(CNC(=O)c2ccccc2F)nnc1SCc1nc2ccccc2c(=O)[nH]1	0	2	-2	-21
